# Calls of active or inactive are those of the source. The rule behind the calls is not given here.
# Experiments:
# SW-620 [1] = experiment: Cell cycle arrest in human SW620 cells assessed as accumulation at G0/G1 phase at 0.5 uM after 48 hrs using propidium iodide staining by flow cytometry (reference value: 47.8 +/- 1.2%); type: functional
# HCT-116 [2] = experiment: Cell cycle arrest in human HCT116 cells assessed as accumulation at G2/M phase at 5 uM after 48 hrs using propidium iodide staining by flow cytometry (reference value: 7.1 +/- 0.3%); type: functional
# SW-620 [3] = experiment: Cell cycle arrest in human SW620 cells assessed as accumulation at G2/M phase at 5 uM after 48 hrs using propidium iodide staining by flow cytometry (reference value: 9.1 +/- 0.3%); type: functional
# SW-620 [4] = experiment: Cytotoxicity against human SW620 cells expressing p21 siRNA at 10 uM after 24 hrs by trypan blue staining; type: functional, cell-based
# Outline: (§1)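 Cells plated at 5 × 10^4 per well and transfected with 100 nM scrambled or p21 siRNA in OPTI-MEM for 4 h. Complete RPMI medium was added and cells grown a further 24 h, then exposed to 10 μM for 24 h. Viability measured by direct count after trypan blue staining. Morphology viewed by phase-contrast at 200×. Means ± SD, three experiments in triplicate.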
# SW-620 [5] = experiment: Induction of apoptosis in human SW620 cells assessed as reduction of Bcl-2 protein expression at 0.5 to 10 uM after 24 hrs by immunoblotting; type: functional, cell-based
# Outline: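 HCT-116 or SW-620 cells treated with 0–10 μM for 24 h, lysed, and run on 15% SDS-PAGE immunoblots. Probed for Bcl-2 (1:1000), Bax (1:500), caspase-9/-3 and their cleaved forms (1:1000), and β-actin (1:1000). Bands quantified by densitometry; means ± SD of three experiments in duplicate.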
# HCT-116 [6] = experiment: Cell cycle arrest in human HCT116 cells assessed as accumulation at G2/M phase at 0.1 uM after 48 hrs using propidium iodide staining by flow cytometry (reference value: 7.1 +/- 0.3%); type: functional
# SW-620 [7] = experiment: Cell cycle arrest in human SW620 cells assessed as accumulation at S phase at 1 uM after 48 hrs using propidium iodide staining by flow cytometry (reference value: 43.1 +/- 1%); type: functional
# HCT-116 [8] = experiment: Cytotoxicity against human HCT116 cells assessed as cell viability at 0.1 to 2 uM after 24 to 72 hrs; type: functional, cell-based
# Outline: (§2)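 Cells seeded at 10^5 per well in RPMI 1640/10% FBS at 37 °C. Subconfluent cells exposed to 0, 0.1, 0.5, 1, 2, 5 or 10 μM for 48 h, or to 10 μM for 24, 48 and 72 h; ethanol vehicle, at most 0.01% v/v final. Cells trypsinized and counted by hemocytometer. Viability as % of control, means ± SD, three experiments in triplicate.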
# SW-620 [9] = experiment: Cytotoxicity against human SW620 cells assessed as cell growth inhibition at 10 uM after 48 hrs; type: functional; settings: SW-620, 48 h, read-out: GI; outline: as §2
# HCT-116 [10] = experiment: Induction of apoptosis in human HCT116 cells expressing p21 siRNA assessed as change in cell morphology at 10 uM after 24 hrs by phase-contrast microscopic analysis; type: functional, cell-based; outline: as §1
# SW-620 [11] = experiment: Cell cycle arrest in human SW620 cells assessed as accumulation at S phase at 0.5 uM after 48 hrs using propidium iodide staining by flow cytometry (reference value: 43.1 +/- 1%); type: functional
# HCT-116 [12] = experiment: Cytotoxicity against human HCT116 cells at 0.1 to 10 uM; type: functional, cell-based; settings: TDE = time-dependent effect; outline: as §2
# SW-620 [13] = experiment: Increase of p21 expression in human SW620 cells at 0.5 to 10 uM after 24 hrs by immunoblotting; type: functional, cell-based
# Outline: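 HCT-116 or SW-620 cells treated with 0–10 μM for 24 h. Lysates probed for p21 by SDS-PAGE immunoblotting with ECL detection; β-actin as loading control.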
# SW-620 [14] = experiment: Cell cycle arrest in human SW620 cells assessed as accumulation at S phase at 2 uM after 48 hrs using propidium iodide staining by flow cytometry (reference value: 43.1 +/- 1%); type: functional
# SW-620 [15] = experiment: Cytotoxicity against human SW620 cells assessed as cell death at 2 uM after 48 hrs; type: functional, cell-based; outline: as §2
# HCT-116 [16] = experiment: Decrease of Cdk2 expression in human HCT116 cells after 24 hrs by immunoblotting; type: functional, cell-based
# Outline: (§3)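 HCT-116 or SW-620 cells exposed to 0–10 μM for 24 h. Cells lysed in Tris/NaCl/EDTA/1% Triton X-100 buffer with protease and phosphatase inhibitors at 4 °C, protein measured by BCA. Lysates run on 10–12.5% SDS-PAGE and immunoblotted, ECL detection. Cdk2, cyclin A and cyclin E antibodies used at 1:500; β-actin as loading control.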
# SW-620 [17] = experiment: Antitumor activity against human SW620 cells xenografted in BALB/c-nude mouse assessed as reduction of tumor volume at 100 mg/kg, po administered every other day from day 2 to 21; type: functional, organism-based; design: dose 100 mg/kg
# Outline: (§4)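 Male BALB/c-nude mice; 2 × 10^6 tumour cells in 0.2 mL PBS injected intradermally into the flank on day 0, n = 10 per group. Oral dosing every other day for 3 weeks, starting 2 days after inoculation. Caliper tumour volume = (width)2 × length/2, measured periodically. Tumours excised and weighed at day 21. Means ± SE.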
# HCT-116 [18] = experiment: Cell cycle arrest in human HCT116 cells assessed as accumulation at S phase at 1 uM after 48 hrs using propidium iodide staining by flow cytometry (reference value: 36.3 +/- 1.7%); type: functional
# SW-620 [19] = experiment: Antitumor activity against human SW620 cells xenografted in BALB/c-nude mouse assessed as reduction of tumor weight at 100 mg/kg, po administered every other day from day 2 to 21 (reference value: 417 mg); type: functional; outline: as §4
# HCT-116 [20] = experiment: Antitumor activity against human HCT116 cells xenografted in BALB/c-nude mouse assessed as reduction of tumor volume at 100 mg/kg, po administered every other day from day 2 to 21; type: functional, organism-based; design: dose 100 mg/kg; outline: as §4
# HCT-116 [21] = experiment: Cell cycle arrest in human HCT116 cells assessed as accumulation at G2/M phase at 10 uM after 48 hrs using propidium iodide staining by flow cytometry (reference value: 7.1 +/- 0.3%); type: functional
# SW-620 [22] = experiment: Decrease of cyclin A expression in human SW620 cells after 24 hrs by immunoblotting; type: functional, cell-based; outline: as §3
# SW-620 [23] = experiment: Induction of apoptosis in human SW620 cells at 10 uM after 48 hrs using Annexin V-FITC and propidium iodide staining by flow cytometry (reference value: 3.8 +/- 2.1%); type: functional
# Outline: (§5)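 Subconfluent cells in RPMI 1640 + 10% FBS treated with 0–10 μM for 48 h. Harvested cells incubated 10 min with FITC-annexin V/PI, then analysed by flow cytometry (488/525 nm for annexin V-FITC, 488/675 nm for PI). Reported as % apoptotic cells, means ± SD of three experiments in triplicate.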
# SW-620 [24] = experiment: Cytotoxicity against human SW620 cells assessed as cell viability at 10 uM after 48 to 72 hrs; type: functional, cell-based; outline: as §2
# HCT-116 [25] = experiment: Induction of apoptosis in human HCT116 cells at 5 uM after 48 hrs using Annexin V-FITC and propidium iodide staining by flow cytometry (reference value: 7.6 +/- 3%); type: functional; outline: as §5
compound,measurement,setting,value
CC(C)c1cccc(=O)c(O)c1 [HINOKITIOL],Activity,SW-620 [1],48.3%
same,Activity,HCT-116 [2],11.9%
same,Activity,SW-620 [3],7.2%
same,Activity,SW-620 [4],inactive
same,Activity,SW-620 [5],Active
same,Activity,HCT-116 [6],7.5%
same,Activity,SW-620 [7],47.7%
same,Activity,HCT-116 [8],Active
same,inhibition of growth at 10 µM,SW-620 [9],63%
same,Activity,HCT-116 [10],inactive
same,Activity,SW-620 [11],43.3%
same,Activity,HCT-116 [12],tde
same,Activity,SW-620 [13],Active
same,Activity,SW-620 [14],52.4%
same,Activity,SW-620 [15],Active
same,Activity,HCT-116 [16],Dose-dependent effect
same,Activity,SW-620 [17],Active
same,Activity,HCT-116 [18],37.2%
same,Activity,SW-620 [19],252 mg
same,Activity,HCT-116 [20],Active
same,Activity,HCT-116 [21],7.4%
same,Activity,SW-620 [22],Dose-dependent effect
same,Activity,SW-620 [23],80.3%
same,Activity,SW-620 [24],Active
same,Activity,HCT-116 [25],15.6%
